Experiment [1] deals with T1, Neutrophil elastase (Homo sapiens) (UniProt P08246).
T1 sequence (whole entry): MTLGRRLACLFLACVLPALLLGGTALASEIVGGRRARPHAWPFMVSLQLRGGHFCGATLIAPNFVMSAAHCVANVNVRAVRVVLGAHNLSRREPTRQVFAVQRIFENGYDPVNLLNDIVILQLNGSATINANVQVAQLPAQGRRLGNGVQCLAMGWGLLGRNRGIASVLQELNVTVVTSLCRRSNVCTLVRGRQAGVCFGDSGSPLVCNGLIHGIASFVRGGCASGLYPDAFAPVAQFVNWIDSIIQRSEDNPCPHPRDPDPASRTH
Briefly: Inhibition of human neutrophil elastase at 5 uM after 15 mins. The essentials:
(§1)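 Single-point screen: each enzyme incubated with inhibitor at 37 °C, then residual activity measured. Inhibition below 5% was scored as no inhibition.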

Experiment [2] has as its target Chymotrypsin-like elastase family member 1 (Sus scrofa) (UniProt P00772). Briefly: Inhibition of porcine pancreatic elastase at 5 uM after 15 mins. The essentials: as §1
Experiment [3] can be described thus: Inhibition of trypsin at 5 uM after 15 mins. In short, it runs like this:
as §1

The test system of another experiment is A549. Briefly: Antiproliferative activity against human A549 cells assessed as growth inhibition at 100 ug/ml after 72 hrs. The format is functional. The following applies: A549, 72 h.
In experiment [4] the test system is LoVo. Briefly: Antiproliferative activity against human multidrug-resistant LoVo cells assessed as growth inhibition at 100 ug/ml after 72 hrs. Type of experiment: functional.
In experiment [5] the test system is MCF7. Kind of experiment: Antiproliferative activity against human MCF7 cells assessed as growth inhibition at 100 ug/ml after 72 hrs. The following applies: MCF7, 72 h. The format is functional.
Experiment [6] relates to LoVo. Kind of experiment: Antiproliferative activity against human LoVo cells after 72 hrs. The format is functional, cell-based.
Experiment [7] in a line: Ratio of dissociation of enzyme-inhibitor-substrate complex to Ki for chymotrypsin.
Experiment [8] deals with LoVo. Briefly: Antiproliferative activity against human LoVo cells assessed as growth inhibition at 100 ug/ml after 72 hrs. The format is functional.
The test system of experiment [9] is MCF7. Briefly: Antiproliferative activity against human MCF7 cells after 72 hrs. The following applies: MCF7, 72 h. The format is functional, cell-based.

By inhibition is commonly meant the relative decrease from the control value, in per cent. What is called IC50 is the concentration that inhibits the measured activity by half. High values mean a need for much substance, low ones inhibition by little substance.

Each structure is given as a SMILES string. Converted amounts (≈) assume the structure as drawn.

Chain of Chymotrypsin-like elastase family member 1 (Sus scrofa) (P00772 whole entry): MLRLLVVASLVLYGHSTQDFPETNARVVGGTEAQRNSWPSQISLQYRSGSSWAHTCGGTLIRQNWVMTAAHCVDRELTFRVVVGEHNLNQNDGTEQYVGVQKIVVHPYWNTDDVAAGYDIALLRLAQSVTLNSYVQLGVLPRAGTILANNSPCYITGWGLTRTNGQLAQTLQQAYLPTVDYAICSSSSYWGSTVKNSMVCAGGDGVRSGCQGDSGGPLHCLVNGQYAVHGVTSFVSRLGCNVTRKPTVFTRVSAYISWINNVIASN

Turning to `Cc1ccc(C)c(OP(=O)(Oc2cc(C)ccc2C)[C@@H](CC(C)C)NC(=O)OCc2ccccc2)c1`, in experiment [1], the inhibition is under 5%.
Take `CCCC[C@@H](NC(=O)OCc1ccccc1)P(=O)(Oc1ccc(SC)cc1)Oc1ccc(SC)cc1`: the inhibition in experiment [1] and in experiment [2] was under 5% throughout.
Regarding `Cc1ccc(C)c(OP(=O)(Oc2cc(C)ccc2C)[C@H](NC(=O)OCc2ccccc2)C(C)C)c1`, the inhibition in experiment [3], in [1] and in experiment [2] was under 5% each time.
For `CC(C)c1ccc(OP(=O)(Oc2ccc(C(C)C)cc2)[C@H](NC(=O)OCc2ccccc2)C(C)C)cc1`, the inhibition in experiment [3], in [1] and in experiment [2] was under 5% in each case.
For `CCc1ccc(OP(=O)(Oc2ccc(CC)cc2)[C@H](NC(=O)OCc2ccccc2)C(C)C)cc1`, the inhibition in [3] is under 5%.
`CCC(NC(=O)OCc1ccccc1)P(=O)(Oc1ccc(C(C)C)cc1)Oc1ccc(C(C)C)cc1` (centres undefined) came in with an inhibition in experiment [3] of under 5%.
Consider `CCC[C@@H](NC(=O)OCc1ccccc1)P(=O)(Oc1cccc(C)c1C)Oc1cccc(C)c1C`, for which the inhibition in experiment [1] and in experiment [2] was under 5% throughout.
`CCC[C@@H](NC(=O)OCc1ccccc1)P(=O)(Oc1ccc(OC)cc1)Oc1ccc(OC)cc1`: the inhibition in experiment [1] and in [2] was under 5% throughout.
For the molecule `CSc1ccc(OP(=O)(Oc2ccc(SC)cc2)[C@H](NC(=O)OCc2ccccc2)C(C)C)cc1`, the inhibition in [2] is under 5%.
For `CSc1ccc(OP(=O)(Oc2ccc(SC)cc2)[C@@H](CC(C)C)NC(=O)OCc2ccccc2)cc1`, the inhibition in experiment [2] was under 5%.
For the molecule `CCC(NC(=O)OCc1ccccc1)P(=O)(Oc1ccc(C(=O)OC)cc1)Oc1ccc(C(=O)OC)cc1` (centres undefined), the inhibition at 100 µg/mL with A549 turned out to be 31%; with LoVo [4] it was 38%; with MCF7 [5], 49%. In the experiment on LoVo [6], this molecule showed an IC50 of 73 µg/mL (≈ 135 µM). The Ratio in experiment [7] was 1070 M⁻¹ s⁻¹.
`CCC(NC(=O)OCc1ccccc1)P(=O)(Oc1ccc(C)cc1)Oc1ccc(C)cc1` (centres undefined): the inhibition in experiment [1] and in experiment [2] was under 5% in each case.
Regarding `CC(C)(C)C(=O)Oc1ccc(S(=O)(=O)Nc2ccccc2C(=O)NCC(=O)O)cc1` [SIVELESTAT], the values for the inhibition at 100 µg/mL with LoVo [4], in the experiment on MCF7 [5] and in the experiment on LoVo [8] were 15%, 61% and 20%, respectively.
As to `COC(=O)c1ccc(OP(=O)(Oc2ccc(C(=O)OC)cc2)[C@H](NC(=O)OCc2ccccc2)C(C)C)cc1`, the inhibition at 100 µg/mL with A549 is 46%; in the experiment on LoVo [4] it was 54%. In addition, the IC50 in the experiment with MCF7 [9] stood at 47 µg/mL (≈ 84.6 µM); in the experiment with LoVo [6] it was 32 µg/mL (≈ 57.6 µM). In experiment [7], the Ratio is under 50 M⁻¹ s⁻¹. Moreover, in [2], the inhibition is under 5%.
As for `CC(C)[C@@H](NC(=O)OCc1ccccc1)P(=O)(Oc1ccccc1)Oc1ccccc1`, the inhibition in experiment [3], in [1] and in experiment [2] was under 5% in each case.
For `CCC(NC(=O)OCc1ccccc1)P(=O)(Oc1ccc(C)c(C)c1)Oc1ccc(C)c(C)c1` (centres undefined), the inhibition in experiment [1] and in experiment [2] was under 5% in each case.
As for `CC(C)[C@@H](NC(=O)OCc1ccccc1)P(=O)(Oc1ccc(C(C)(C)CC(C)(C)C)cc1)Oc1ccc(C(C)(C)CC(C)(C)C)cc1`, the inhibition in experiment [3], in experiment [1] and in [2] was under 5% each time.
`CCC(NC(=O)OCc1ccccc1)P(=O)(Oc1ccc(C(C)(C)C)cc1)Oc1ccc(C(C)(C)C)cc1` (centres undefined): the inhibition in experiment [1] and in experiment [2] was under 5% throughout.
In the case of `CSc1ccc(OP(=O)(Oc2ccc(SC)cc2)[C@@H](C)NC(=O)OCc2ccccc2)cc1`, the inhibition in [3] and in experiment [2] was under 5% each time.
For `C[C@@H](NC(=O)OCc1ccccc1)P(=O)(Oc1ccccc1)Oc1ccccc1`, the inhibition in experiment [3] and in [2] was under 5% throughout.
Regarding `CCCC[C@@H](NC(=O)OCc1ccccc1)P(=O)(Oc1ccccc1)Oc1ccccc1`, the inhibition in experiment [3] and in [2] was under 5% in each case.
`CC(C)C[C@@H](NC(=O)OCc1ccccc1)P(=O)(Oc1ccc(Cl)cc1)Oc1ccc(Cl)cc1` displayed an inhibition in experiment [2] of under 5%.
`CC(C)c1ccc(OP(=O)(Oc2ccc(C(C)C)cc2)[C@@H](C)NC(=O)OCc2ccccc2)cc1`: the inhibition in [3] and in [2] was under 5% throughout.
The molecule `Cc1ccccc1OP(=O)(Oc1ccccc1C)[C@@H](CC(C)C)NC(=O)OCc1ccccc1` registered an inhibition in experiment [2] of under 5%.
Still for that read-out and setting: the value for `CCC(NC(=O)OCc1ccccc1)P(=O)(Oc1ccccc1)Oc1ccccc1` (centres undefined) was under 5%.
`COc1ccc(OP(=O)(Oc2ccc(OC)cc2)[C@@H](CC(C)C)NC(=O)OCc2ccccc2)cc1` gave an inhibition in experiment [1] of under 5%.
For the molecule `CCCC[C@@H](NC(=O)OCc1ccccc1)P(=O)(Oc1ccc(C(=O)OC)cc1)Oc1ccc(C(=O)OC)cc1`, the Ratio in experiment [7] is under 50 M⁻¹ s⁻¹.
With `COC(=O)c1ccc(OP(=O)(Oc2ccc(C(=O)OC)cc2)[C@@H](C)NC(=O)OCc2ccccc2)cc1`, the values for the inhibition at 100 µg/mL in the experiment on A549 and with LoVo [4] were 25% and 46%, respectively. For the same molecule, the IC50 in the experiment with MCF7 [9] came to 40 µg/mL (≈ 75.8 µM); with LoVo [6] it was 47 µg/mL (≈ 89.1 µM). In addition, in [7], the Ratio came out at 1530 M⁻¹ s⁻¹.
Regarding `COC(=O)c1ccc(OP(=O)(Oc2ccc(C(=O)OC)cc2)[C@@H](CC(C)C)NC(=O)OCc2ccccc2)cc1`, the inhibition at 100 µg/mL worked out at 3% in the experiment on A549, 6% with LoVo [4], 8% with MCF7 [5] and 22% in the experiment on LoVo [8]. Moreover, in experiment [7], the Ratio was under 50 M⁻¹ s⁻¹.
In the case of `CC(C)[C@@H](NC(=O)OCc1ccccc1)P(=O)(Oc1ccc(C(C)(C)C)cc1)Oc1ccc(C(C)(C)C)cc1`, the inhibition in experiment [3] and in experiment [2] was under 5% throughout.
In [3], `C[C@@H](NC(=O)OCc1ccccc1)P(=O)(Oc1ccc(C(C)(C)C)cc1)Oc1ccc(C(C)(C)C)cc1` registered an inhibition of under 5%.
Take `CCC[C@@H](NC(=O)OCc1ccccc1)P(=O)(Oc1cc(C)c(C)c(C)c1)Oc1cc(C)c(C)c(C)c1`: the inhibition in [3], in experiment [1] and in experiment [2] was under 5% in each case.
On to `COc1ccc(OP(=O)(Oc2ccc(OC)cc2)[C@H](NC(=O)OCc2ccccc2)C(C)C)cc1`, for which, in experiment [3], the inhibition was under 5%.
`CCC[C@@H](NC(=O)OCc1ccccc1)P(=O)(Oc1ccc(C(=O)OC)cc1)Oc1ccc(C(=O)OC)cc1`: the results for the inhibition at 100 µg/mL in the experiment on A549 and in the experiment on LoVo [4] were 40% and 47%, respectively. Also, the figures for the IC50 with MCF7 [9] and in the experiment with LoVo [6] were 52 µg/mL (≈ 93.6 µM) and 47 µg/mL (≈ 84.6 µM), respectively. Also, in [7], the Ratio was under 50 M⁻¹ s⁻¹.
On to `CCC[C@@H](NC(=O)OCc1ccccc1)P(=O)(Oc1cc(C)cc(C)c1C)Oc1cc(C)cc(C)c1C`, for which the inhibition in experiment [1] and in experiment [2] was under 5% in each case.
In the case of `CC(C)[C@@H](NC(=O)OCc1ccccc1)P(=O)(Oc1ccc(S(C)(=O)=O)cc1)Oc1ccc(S(C)(=O)=O)cc1`, the figures for the inhibition at 100 µg/mL with A549, with MCF7 [5] and with LoVo [8] were 5%, 19% and 15%, respectively. The Ratio in [7] turned out to be 707 M⁻¹ s⁻¹.
Molecule `CCCC[C@@H](NC(=O)OCc1ccccc1)P(=O)(Oc1ccc(C(C)(C)C)cc1)Oc1ccc(C(C)(C)C)cc1` returned an inhibition in experiment [3] of under 5%.
In the case of `CCc1ccc(OP(=O)(Oc2ccc(CC)cc2)[C@@H](C)NC(=O)OCc2ccccc2)cc1`, the inhibition in experiment [3] and in [2] was under 5% each time.
`CCc1ccc(OP(=O)(Oc2ccc(CC)cc2)C(CC)NC(=O)OCc2ccccc2)cc1` (centres undefined): the inhibition in experiment [2] was under 5%.
Consider `CCC(NC(=O)OCc1ccccc1)P(=O)(Oc1ccc(Cl)cc1)Oc1ccc(Cl)cc1` (centres undefined), for which, in [7], the Ratio was under 50 M⁻¹ s⁻¹.

Values taken from ChEMBL document CHEMBL1681697, “Simple phosphonic inhibitors of human neutrophil elastase” (Bioorg Med Chem Lett, 2011).
